Reference: ChEMBL document CHEMBL1671820, “Incorporation of basic side chains into cryptolepine scaffold: structure-antimalarial activity relationships and mechanistic studies” (J Med Chem, 2011)

What was measured:
[1] = test system: Plasmodium falciparum; test: Antiplasmodial activity against chloroquine-resistant ring stage Plasmodium falciparum W2 infected in human red blood cells after 48 hrs; assay type: functional, organism-based; conditions: W2, 48 h
[2] = test system: Plasmodium falciparum; test: Antiplasmodial activity against chloroquine-sensitive ring stage Plasmodium falciparum 3D7 infected in human red blood cells after 48 hrs; assay type: functional, organism-based; conditions: 3D7, 48 h
[3] = test system: Plasmodium falciparum; test: Antiplasmodial activity against chloroquine and pyrimethamine-resistant ring stage Plasmodium falciparum V1/S infected in human red blood cells after 48 hrs; assay type: functional, organism-based
[4] = test system: Plasmodium falciparum; test: Antiplasmodial activity against chloroquine-sensitive, mefloquine-resistant ring stage Plasmodium falciparum D6 infected in human red blood cells after 48 hrs; assay type: functional, organism-based; conditions: D6, 48 h
[5] = test system: Vero; test: Cytotoxicity against african green monkey Vero cells after 48 hrs by MTT assay; assay type: cell-based; conditions: Chlorocebus sabaeus
Outline: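 Vero monkey kidney cells in DMEM with 10% FBS at 37 C, 7% CO2; seeded 15000 cells/well and adhered overnight. Log dilutions from 30 mg/mL DMSO stock, 48 h exposure. MTT at 0.5 mg/mL final for 2 h; formazan dissolved in 95% ethanol, read at 570 nm. Viability relative to DMSO-medium wells; IC50 from concentration–viability curve; doxorubicin as standard.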

[6] = Selectivity index, ratio of IC50 for african green monkey Vero cells to IC50 for chloroquine-resistant ring stage Plasmodium falciparum W2; assay type: toxicity, cell-based; conditions: read-out: Ratio IC50
Outline: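 Vero IC50 divided by W2 IC50. Vero: 15000 cells/well adhered overnight, then log dilutions from 30 mg/mL DMSO stock for 48 h. MTT 0.5 mg/mL final for 2 h at 37 C, formazan dissolved in 95% ethanol, A570 read against DMSO vehicle as 100% viability. W2: 48 h YOYO-1 flow-cytometric growth assay in human erythrocytes.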

[7] = test system: Plasmodium falciparum; test: Resistance index, ratio of IC50 for chloroquine-resistant ring stage Plasmodium falciparum W2 to IC50 for chloroquine-sensitive ring stage Plasmodium falciparum 3D7; assay type: functional
Outline: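 W2 IC50 divided by 3D7 IC50. Both were measured by 48 h YOYO-1 flow-cytometric growth assay on sorbitol-synchronised 1% ring-stage cultures in human erythrocytes at 37 C under 3% O2.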

[8] = test system: Heme; test: Binding affinity to heme by UV-visible titration
Outline: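 Hematin monomer (FPIX-OH, 10 μM) in pH 5.5 HEPES-buffered 40% DMSO v/v at 25 C, titrated with ligand from 100 μM solution until above hematin concentration. Stirred 1 min per addition; spectra 230–500 nm, Soret change at 402 nm. Absorbance dilution-corrected, nonlinear fit for Kd; Kass calculated from Kd.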

[9] = test system: Nucleic Acid; test: Binding affinity to s(GATCCTAGGATC)2-DNA by fluorescence spectroscopy; assay type: nucleic-acid assay
Outline: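 Buffer 0.01 M phosphate pH 7.4, 0.1 M NaCl, 25.0 C, 1 cm quartz cuvettes. Fluorescence: excitation 339 nm, emission 450–500 nm. Dilution-corrected intensity change fitted to single-site binding for Kd; Kass taken as 1/Kd.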

[10] = Inhibition of Plasmodium falciparum falcipain 2
[11] = Inhibition of Plasmodium falciparum falcipain 3

Row | SMILES | IC50 [1] [nM] | IC50 [2] [nM] | IC50 [3] [nM] | IC50 [4] [nM] | IC50 [5] [nM] | selectivity ratio [6] | Ratio IC50 [7] | Ka [8] [×10⁶ /M] | Ka [9] [×10⁶ /M] | IC50 [10] [nM] | IC50 [11] [nM]
1 | C[n+]1c2ccccc2c(NCCCCN)c2[nH]c3ccccc3c21.[Cl-] | 65 | 190 | 422 | 245 | > 85000 | 1310 | 0.2 | 0.147 | 1.4 | – | –
2 | CN(C)CCNc1c2ccccc2[n+](C)c2c1[nH]c1ccccc12.[Cl-] | – | 62 | 85 | 66 | – | 111 | 0.8 | 0.12 | 3.1 | > 50000 | –
3 | C[n+]1c2ccccc2c(NC2CCN(Cc3ccccc3O)CC2)c2[nH]c3ccccc3c21.[Cl-] | 276 | 536 | 418 | 185 | – | 10 | 0.7 | 0.108 | 0.6 | 14800 | 43000
4 | C[n+]1c2ccccc2c(NCCCN2CCCCC2)c2[nH]c3ccccc3c21.[Cl-] | – | 23 | 28 | 34 | 20000 | 56 | 1.3 | 0.161 | 5.3 | – | –
5 | CCN(CC)c1c2ccccc2[n+](C)c2c1[nH]c1ccccc12.[Cl-] | 1250 | 2200 | 1770 | 1290 | – | 2 | 0.7 | 0.19 | 0.47 | 18000 | 46300
6 | C[n+]1c2cc(Cl)ccc2c(NC2CCNCC2)c2[nH]c3ccccc3c21.[Cl-] | 45 | 65 | 52 | 70 | – | 98 | 0.9 | 0.18 | 4.5 | 5600 | –
7 | CCN(CC)CCCNc1c2ccccc2[n+](C)c2c1[nH]c1ccccc12.[Cl-] | – | 20 | 29 | – | – | 78 | 1.1 | 0.127 | 9.1 | – | –
8 | CCN(CC)CCCC(C)Nc1c2ccccc2[n+](C)c2c1[nH]c1ccccc12.[Cl-] (stereo not given) | 122 | 145 | 274 | 161 | – | 103 | 0.4 | 0.062 | 4.3 | 11600 | 7000
9 | C[n+]1c2ccccc2c(Nc2cccnc2)c2[nH]c3ccccc3c21.[Cl-] | 180 | 247 | 279 | 166 | – | 14 | 0.6 | 0.17 | 1 | 9320 | –
10 | CC(C)CN1CCC(Nc2c3ccccc3[n+](C)c3c2[nH]c2ccccc23)CC1.[Cl-] | 70 | 70 | 76 | 86 | – | 70 | 0.9 | 0.227 | 0.74 | 10500 | 16000
11 | C[n+]1c2ccccc2c(NCCN)c2[nH]c3ccccc3c21.[Cl-] | 89 | 115 | 156 | 107 | 60000 | 678 | 0.6 | 0.127 | 0.85 | 6300 | > 25000
12 | CCN(CC)Cc1ccc(Nc2c3ccccc3[n+](C)c3c2[nH]c2ccccc23)cc1O.[Cl-] | 52 | 56 | 15 | 24 | – | 17 | 3.5 | 0.075 | 0.8 | 15200 | –
13 | CCN(CC)CCCCNc1c2ccccc2[n+](C)c2c1[nH]c1ccccc12.[Cl-] | 29 | 22.3 | 66 | 71 | 10000 | 358 | 0.4 | 0.15 | 9 | – | –
14 | CN(C)CCCNc1c2ccccc2[n+](C)c2c1[nH]c1ccccc12.[Cl-] | 20 | 24 | 51 | 46 | – | 109 | 0.4 | 0.066 | 3 | 34000 | > 50000
15 | C[n+]1c2cc(Cl)ccc2c(NC2CCNCC2)c2[nH]c3cc(Cl)ccc3c21.[Cl-] | 48 | 31 | 35 | 30 | – | 16 | 1.4 | 0.12 | 1.6 | 4800 | –
16 | CCN(CC)CCCNc1c2ccc(Cl)cc2[n+](C)c2c1[nH]c1ccccc12.[Cl-] | 21 | 34 | 40 | 70 | 13000 | 60 | 0.5 | 0.11 | 17 | 11000 | –
17 | CN(C)CC(C)(C)CNc1c2ccccc2[n+](C)c2c1[nH]c1ccccc12.[Cl-] | – | 146 | 144 | 250 | – | 18 | 1.3 | 0.069 | 2.6 | 33500 | 26000
18 | C[n+]1c2ccccc2c(NC2CCN(Cc3ccccc3)CC2)c2[nH]c3ccccc3c21.[Cl-] | 108 | 56 | 59 | 86 | – | 21 | 1.8 | 0.125 | 0.68 | 12800 | –
19 | CCN(CC)CCNc1c2ccccc2[n+](C)c2c1[nH]c1ccccc12.[Cl-] | – | 130 | 72 | 70 | – | 34 | 1.2 | 0.41 | 1.14 | > 50000 | –
20 | CC(C)NCCCNc1c2ccccc2[n+](C)c2c1[nH]c1ccccc12.[Cl-] | – | 26.1 | 28 | 34 | – | 125 | 0.8 | 0.2 | 5 | > 25000 | –
21 | C[n+]1c2ccccc2c(NCCCN)c2[nH]c3ccccc3c21.[Cl-] | 26 | 54 | 133 | 71 | 10000 | 371 | 0.2 | 0.18 | 0.25 | 11000 | 14000
22 | CC(CN(C)C)Nc1c2ccccc2[n+](C)c2c1[nH]c1ccccc12.[Cl-] (stereo not given) | 142 | 202 | 165 | 78 | – | 23 | 0.9 | 0.148 | 1.9 | 8300 | 14000
23 | C[n+]1c2ccccc2c(Nc2ccccc2)c2[nH]c3ccccc3c21.[Cl-] | 265 | 291 | 128 | 154 | – | 2 | 0.2 | 0.155 | 0.51 | 14000 | –
24 | C[n+]1c2ccccc2c(Nc2ccc(N3CCCCC3)cc2)c2[nH]c3ccccc3c21.[Cl-] | 455 | 375 | 176 | 287 | – | 11 | 2.6 | 0.21 | 3.4 | 8200 | –
